A selection: hits, their analogues and other compounds. The true share with any hit is near 1.9%.
PP5 primary = PP5 phosphatase inhibitors, primary screen, biochemical, fluorescence; Serine/threonine-protein phosphatase 5 (Homo sapiens), P53041; purified PP5c, OMFP substrate fluorescence; inhibition, % at 6.7 µM; hit rate 0.18% among 320,000; AID 1987, 2009;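 active = inhibition above the campaign's mean inhibition across all tested compounds plus 3 SD, cut at about 9.5% in these data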
PP1 inh = PP1-alpha phosphatase inhibitors, primary screen, counter-screen for PP5 inhibitor project, biochemical, fluorescence, OMFP substrate, single point; Serine/threonine-protein phosphatase PP1-alpha catalytic subunit (Homo sapiens), P62136; purified PP1alpha; inhibition, % at 6.7 µM; hit rate 0.9% among 320,000; AID 2235, 2010;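 active = inhibition above the mean inhibition of all tested compounds plus 3 SD, computed separately for each screening campaign, cut at about 15% in these data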
Target sequence (P62136 whole entry, looked up): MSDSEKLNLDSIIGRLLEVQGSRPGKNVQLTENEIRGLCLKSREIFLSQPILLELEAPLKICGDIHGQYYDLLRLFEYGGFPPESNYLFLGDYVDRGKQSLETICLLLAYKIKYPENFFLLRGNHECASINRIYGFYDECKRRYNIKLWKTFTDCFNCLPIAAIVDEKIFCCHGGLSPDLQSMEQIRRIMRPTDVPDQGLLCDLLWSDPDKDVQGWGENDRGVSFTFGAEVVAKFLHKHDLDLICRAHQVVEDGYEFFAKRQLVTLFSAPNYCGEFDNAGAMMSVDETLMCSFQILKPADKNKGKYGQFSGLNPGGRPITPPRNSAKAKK
Scp-1 inhibitor = Scp-1 phosphatase inhibitors, primary screen, biochemical, colorimetric, uHTS | hit rate 0.88% among 340,000 | AID 493091, 2011 | Carboxy-terminal domain RNA polymerase II polypeptide A small phosphatase 1 (Homo … | inhibition, % at 20 µM | Recombinant Scp1, phosphopeptide, malachite green phosphate absorbance;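 active = inhibition above about 50% at 20 µM, limit read from the data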
Target sequence (Q9GZU7 76-261 limits assumed): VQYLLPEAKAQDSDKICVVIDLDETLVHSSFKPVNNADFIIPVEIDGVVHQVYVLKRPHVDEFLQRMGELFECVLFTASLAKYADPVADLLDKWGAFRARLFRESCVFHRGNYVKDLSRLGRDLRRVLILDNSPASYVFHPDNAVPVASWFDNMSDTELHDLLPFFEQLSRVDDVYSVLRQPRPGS
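assay system = SCP-1 phosphatase catalytic domain, residues 76-261 | buffer or medium = 50 mM Tris acetate pH 5.5, 0.005% Tween-20, 10 mM MgCl2 | incubation = enzyme reaction 45 min at room temperature, colour 5 min, stabilisation 30 min | signal = Phosphate-binding colour reagent, absorbance read at 630 nm | measure = % inhibition at 20 µM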
STEP block = STEP phosphatase inhibitors, primary screen, biochemical, fluorescence intensity, uHTS. Tyrosine-protein phosphatase non-receptor type 5 (Homo sapiens), P54829. recombinant STEP, OMFP fluorogenic substrate. inhibition, % at 20 µM. hit rate 0.25% among 360,000;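 active = inhibition at 20 µM, scaled per plate between control wells, above about 37%, limit read from the data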
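Assay system: isolated STEP enzyme. Buffer or medium: pH 6.0 Bis-Tris with DTT and Tween 20. Also added: fluorogenic phosphatase substrate OMFP at 25 µM final. Dosing: 20 µM, 1% DMSO. Timing: 20 min reaction, room temperature, in the dark. Measured by: fluorescence intensity, excitation 480 nm, emission 540 nm. Evaluation: normalized % inhibition.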
LMPTP inh = LMPTP phosphatase inhibitors, primary screen, biochemical, fluorescence intensity, uHTS. Low molecular weight phosphotyrosine protein phosphatase (Homo sapiens), P24666. recombinant LMPTP-A, OMFP fluorogenic substrate. inhibition, % at 20 µM. hit rate 0.22% among 360,000. AID 651560, 2012;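 active = compounds that cut the enzyme signal by at least half of the control window in the single-dose screen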
Target sequence (P24666 whole entry, looked up): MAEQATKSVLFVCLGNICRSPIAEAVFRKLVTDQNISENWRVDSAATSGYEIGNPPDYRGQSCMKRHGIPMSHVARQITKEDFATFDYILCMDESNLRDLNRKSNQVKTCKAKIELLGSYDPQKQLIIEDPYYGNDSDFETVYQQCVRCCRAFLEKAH
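Test system: LMPTP-A, protein tyrosine phosphatase of low molecular weight; Input: 0.625 nM enzyme; Incubation: 50 min dark incubation at room temperature; Signal: endpoint fluorescence intensity from OMFP dephosphorylation; Read-out basis: % inhibition versus control wells.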
PP1 confirm = PP1 phosphatase inhibitors, confirmation, biochemical, fluorescence, OMFP substrate, triplicate; AID 2358, 2010; purified PP1alpha; hit rate 52% among 1,900; shares compounds with PP1 inh; inhibition, % at 6.7 µM;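 active = mean PP1 inhibition above a set limit taken from the earlier primary screen, cut at about 15% in these data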
PP5 counter = PP5 phosphatase inhibition by PP1 hits, confirmation, counter-screen for PP1 inhibitor project, biochemical, fluorescence, triplicate; hit rate 4% among 1,900; inhibition, % at 6.7 µM; purified PP5c, OMFP fluorescence; shares compounds with PP1 inh;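 active = mean PP5 inhibition over triplicate wells above about 9.5% taken from the earlier PP1 screen, limit read from the data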
Hits are given with their value; – = inactive; · = not tested or not shown.

SMILES	PP5 primary	PP1 inh	Scp-1 inhibitor	STEP block	LMPTP inh	PP1 confirm	PP5 counter
O=C1N=C(N2CCN(c3ccccc3)CC2)S/C1=C\c1cn[nH]c1-c1ccccc1	–	–	–	–	–	·	·
COc1cnc(-c2ccccn2)nc1Oc1ccc(Cl)cc1	–	57.6	–	–	–	38.9	–
CCCCC(=O)NC(c1ccccc1Cl)c1ccc2cccnc2c1O (stereo not drawn)	–	27	–	–	–	19	–
Cc1n[nH]c(=O)c2ccccc12	–	–	–	–	–	·	·
Cc1occc1C(=O)NC(C)C(C)(C)C (stereo not drawn)	–	–	–	–	–	·	·
CC(=O)OCC1=C(C(=O)O)N2C(=O)[C@@H](NC(=O)Cc3ccccc3)[C@H]2SC1	·	·	–	–	–	·	·
CCOc1cc(C2C(C(=O)c3ccc(C)o3)=C(O)C(=O)N2CCc2ccccc2)ccc1O (stereo not drawn)	–	33	–	–	–	38	–
CC1=NN(c2nc(-c3ccccc3)cs2)C(=O)C1	–	20.4	–	–	–	–	10.1
O=C(Cc1ccccc1)Nc1ccc(N2CCCC2)cc1	–	25	–	–	–	–	–
CCCOc1ccc(C2C(C(=O)c3ccc(C)o3)=C(O)C(=O)N2Cc2ccco2)cc1 (stereo not drawn)	–	27	–	–	–	39	–
Fc1ccc(Nc2cccc3nccnc23)cc1	–	–	–	–	–	·	·
O=C1CC(N2C(=O)/C(=C/C=C/c3ccccc3)SC2=S)C(=O)N1c1ccccc1 (stereo not drawn)	–	24.0	–	–	–	–	–
O=C(CCNc1ccc(Cc2ccncc2)cc1)c1ccc([N+](=O)[O-])cc1	–	18	–	–	–	–	–
C/C(=N\NC(=O)COc1ccc(C)cc1[N+](=O)[O-])c1cccs1	–	–	–	–	–	·	·
COCc1nnc(NC(=O)CSc2ccccc2)s1	–	–	–	–	–	·	·
CC(C)(C)c1ccc(C(=O)NC(=S)Nc2ccc(N3CCOCC3)cc2)cc1	–	–	–	–	–	·	·
CCOC(=O)c1ccc2c(c1)C1C=CCC1C(C(=O)O)N2 (stereo not drawn)	–	30	·	·	·	–	–
N#CC1=C2Sc3ccccc3N2CCCC1=O	–	56	–	–	–	–	–
O=C(CNS(=O)(=O)c1ccc(Br)cc1)OCc1cc(=O)n2cc(Br)ccc2n1	–	–	·	·	·	·	·
O=C(Nc1ccccc1O)c1cccc(NC(=O)c2ccco2)c1	–	–	–	–	–	·	·
O=[N+]([O-])c1ccc(N2CCN(S(=O)(=O)c3ccc(Cl)cc3)CC2)cc1NCc1cccnc1	–	19	–	–	–	16	–
Cc1ccc(NC2c3ncccc3C(=O)N2Cc2cccs2)cc1 (stereo not drawn)	–	23	–	–	–	20	–
O=C(CSc1nnc(NC(=O)c2ccccc2F)s1)NCC1CCCO1 (stereo not drawn)	–	–	–	–	–	·	·
COCCCNc1nc2c(c(=O)[nH]c(=O)n2C)n1CC(O)COc1ccccc1C (stereo not drawn)	–	–	–	–	–	·	·
Cc1ccc2nc(SC(C(=O)Nc3ccc(F)cc3)c3ccccc3)[nH]c2c1 (stereo not drawn)	–	–	–	–	–	·	·
SMILES	PP5 primary	PP1 inh	Scp-1 inhibitor	STEP block	LMPTP inh	PP1 confirm	PP5 counter
Cc1cccc(N2CCN(S(=O)(=O)c3c(C)[nH]c(=O)[nH]c3=O)CC2)c1C	–	–	–	–	–	·	·
CCOc1ccc2nc(NC3=NC(c4ccc(OC)cc4)CC(=O)N3)nc(C)c2c1 (stereo not drawn)	–	38.6	–	86.0	57.3	–	–
O=C(N/N=C/C=C/c1ccco1)c1cccnc1	–	–	–	–	–	·	·
O=C(Cc1cc(=O)[nH][nH]1)N/N=C/C=C/c1ccccc1	–	19	–	–	–	–	–
NC(=O)CC(NC(=O)c1ccccc1)c1ccc(N2CCN(c3ccc(F)cc3)CC2)c([N+](=O)[O-])c1 (stereo not drawn)	–	18	–	–	–	–	–
COc1cc([N+](=O)[O-])cc(/C=N/NC(=O)C(O)(c2ccccc2)c2ccccc2)c1O	–	20	–	–	–	–	–
CN(C)/C=C/c1onc(-c2c(Cl)cccc2Cl)c1C#N	–	35	–	–	–	–	–
COc1ccc(Nc2nc(Nc3ccc(OC)cc3)nc(-n3[nH]c(=O)c(C)c3C)n2)cc1	–	23	–	–	–	23	–
Cc1ccc(S(=O)(=O)N2[C@@H](c3cccc(Cl)c3)C(C(=O)O)=CC[C@H]2c2ccc(Cl)cc2)cc1	–	19	–	–	–	–	–
Cc1ccccc1CCN(C(=O)Cn1nnc2ccccc21)C(C(=O)NCC1CCCO1)c1nc2ccccc2n1C (stereo not drawn)	–	18	–	–	–	36	–
O=Cc1cc([N+](=O)[O-])ccc1N1CCOCC1	–	–	–	–	–	·	·
CCOC(=O)c1cc(-c2ccccc2)sc1NC(=O)COC(=O)c1cccc(S(N)(=O)=O)c1	–	19.2	–	–	–	30.5	–
CCC1CCCCN1S(=O)(=O)c1ccc(C(=O)Nc2nnc(-c3ccccc3Cl)o2)cc1 (stereo not drawn)	–	–	–	–	–	·	·
CCc1ccc(NC(=O)COc2ccc(/C=C(/C#N)c3nc4ccccc4[nH]3)cc2OC)cc1	–	–	–	–	–	·	·
C=CCNC(=S)N1CCN(c2cc3c(cc2F)c(=O)c(C(=O)O)cn3CC)CC1	–	20	–	–	–	–	–
NC(N)=N/N=C/c1ccc(OCc2ccccc2)c(OCc2ccccc2)c1	–	35	–	–	–	35	–
CCc1cc(C(=O)NNC(=S)NC(C)c2ccccc2)cs1 (stereo not drawn)	–	–	–	–	–	·	·
COc1ccccc1-n1c(SCC(=O)N2CCOCC2)nc2cccnc21	–	–	–	–	–	·	·
Cc1ccc(S(=O)(=O)N2[C@@H](c3ccc(Cl)cc3)C(C(=O)O)=CC[C@H]2c2ccc(Cl)c(Cl)c2)cc1	–	21	–	–	–	16	–
C/C(=N\NC(=O)COc1ccc(C)cc1Br)c1cc([N+](=O)[O-])cs1	–	22	–	–	–	23	–
O=C1OC(=O)C2C1[C@@H]1CC[C@H]2O1 (stereo partly drawn)	77	79	–	–	–	66	69
Cc1ccc(S(=O)(=O)NCCc2cccs2)cc1	–	–	–	–	–	·	·

Screens: PubChem, several laboratories
